For the test, the target named is Fatty acid synthase (Homo sapiens) (UniProt P49327). Description: FAS thioesterase domain inhibitors, SAR follow-up, biochemical, kinetic fluorescence, OMFH substrate, round 2, powder samples (AID 652286). The settings on record: recombinant FAS-TE, OMFH fluorogenic substrate. An outline of the steps: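 Test system: FAS thioesterase domain enzyme | Medium: Tris-HCl pH 7.5 buffer with NaCl, sarcosine, TCEP, Brij35 | Also added: OMFH fluorogenic substrate (2x stock 60 µM) | Dosing: Dose-response series, 5.5% DMSO final in well | Times: 10-min read interval, room temperature | Signal: Fluorescence at 480/540 nm, kinetic mode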

“And” between values parts separate entries of the source, which are not always exact repeats. Equal entries are not always repeated. The source made the active and inactive calls.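 Rule for the calls: active = compounds halving thioesterase enzyme activity at 20 µM or lower; inactive = the rest.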

As a reminder, the IC50 is the midpoint of a concentration-inhibition curve.

Fatty acid synthase (Homo sapiens), sequence (P49327 whole entry, looked up, the tested form may be a part): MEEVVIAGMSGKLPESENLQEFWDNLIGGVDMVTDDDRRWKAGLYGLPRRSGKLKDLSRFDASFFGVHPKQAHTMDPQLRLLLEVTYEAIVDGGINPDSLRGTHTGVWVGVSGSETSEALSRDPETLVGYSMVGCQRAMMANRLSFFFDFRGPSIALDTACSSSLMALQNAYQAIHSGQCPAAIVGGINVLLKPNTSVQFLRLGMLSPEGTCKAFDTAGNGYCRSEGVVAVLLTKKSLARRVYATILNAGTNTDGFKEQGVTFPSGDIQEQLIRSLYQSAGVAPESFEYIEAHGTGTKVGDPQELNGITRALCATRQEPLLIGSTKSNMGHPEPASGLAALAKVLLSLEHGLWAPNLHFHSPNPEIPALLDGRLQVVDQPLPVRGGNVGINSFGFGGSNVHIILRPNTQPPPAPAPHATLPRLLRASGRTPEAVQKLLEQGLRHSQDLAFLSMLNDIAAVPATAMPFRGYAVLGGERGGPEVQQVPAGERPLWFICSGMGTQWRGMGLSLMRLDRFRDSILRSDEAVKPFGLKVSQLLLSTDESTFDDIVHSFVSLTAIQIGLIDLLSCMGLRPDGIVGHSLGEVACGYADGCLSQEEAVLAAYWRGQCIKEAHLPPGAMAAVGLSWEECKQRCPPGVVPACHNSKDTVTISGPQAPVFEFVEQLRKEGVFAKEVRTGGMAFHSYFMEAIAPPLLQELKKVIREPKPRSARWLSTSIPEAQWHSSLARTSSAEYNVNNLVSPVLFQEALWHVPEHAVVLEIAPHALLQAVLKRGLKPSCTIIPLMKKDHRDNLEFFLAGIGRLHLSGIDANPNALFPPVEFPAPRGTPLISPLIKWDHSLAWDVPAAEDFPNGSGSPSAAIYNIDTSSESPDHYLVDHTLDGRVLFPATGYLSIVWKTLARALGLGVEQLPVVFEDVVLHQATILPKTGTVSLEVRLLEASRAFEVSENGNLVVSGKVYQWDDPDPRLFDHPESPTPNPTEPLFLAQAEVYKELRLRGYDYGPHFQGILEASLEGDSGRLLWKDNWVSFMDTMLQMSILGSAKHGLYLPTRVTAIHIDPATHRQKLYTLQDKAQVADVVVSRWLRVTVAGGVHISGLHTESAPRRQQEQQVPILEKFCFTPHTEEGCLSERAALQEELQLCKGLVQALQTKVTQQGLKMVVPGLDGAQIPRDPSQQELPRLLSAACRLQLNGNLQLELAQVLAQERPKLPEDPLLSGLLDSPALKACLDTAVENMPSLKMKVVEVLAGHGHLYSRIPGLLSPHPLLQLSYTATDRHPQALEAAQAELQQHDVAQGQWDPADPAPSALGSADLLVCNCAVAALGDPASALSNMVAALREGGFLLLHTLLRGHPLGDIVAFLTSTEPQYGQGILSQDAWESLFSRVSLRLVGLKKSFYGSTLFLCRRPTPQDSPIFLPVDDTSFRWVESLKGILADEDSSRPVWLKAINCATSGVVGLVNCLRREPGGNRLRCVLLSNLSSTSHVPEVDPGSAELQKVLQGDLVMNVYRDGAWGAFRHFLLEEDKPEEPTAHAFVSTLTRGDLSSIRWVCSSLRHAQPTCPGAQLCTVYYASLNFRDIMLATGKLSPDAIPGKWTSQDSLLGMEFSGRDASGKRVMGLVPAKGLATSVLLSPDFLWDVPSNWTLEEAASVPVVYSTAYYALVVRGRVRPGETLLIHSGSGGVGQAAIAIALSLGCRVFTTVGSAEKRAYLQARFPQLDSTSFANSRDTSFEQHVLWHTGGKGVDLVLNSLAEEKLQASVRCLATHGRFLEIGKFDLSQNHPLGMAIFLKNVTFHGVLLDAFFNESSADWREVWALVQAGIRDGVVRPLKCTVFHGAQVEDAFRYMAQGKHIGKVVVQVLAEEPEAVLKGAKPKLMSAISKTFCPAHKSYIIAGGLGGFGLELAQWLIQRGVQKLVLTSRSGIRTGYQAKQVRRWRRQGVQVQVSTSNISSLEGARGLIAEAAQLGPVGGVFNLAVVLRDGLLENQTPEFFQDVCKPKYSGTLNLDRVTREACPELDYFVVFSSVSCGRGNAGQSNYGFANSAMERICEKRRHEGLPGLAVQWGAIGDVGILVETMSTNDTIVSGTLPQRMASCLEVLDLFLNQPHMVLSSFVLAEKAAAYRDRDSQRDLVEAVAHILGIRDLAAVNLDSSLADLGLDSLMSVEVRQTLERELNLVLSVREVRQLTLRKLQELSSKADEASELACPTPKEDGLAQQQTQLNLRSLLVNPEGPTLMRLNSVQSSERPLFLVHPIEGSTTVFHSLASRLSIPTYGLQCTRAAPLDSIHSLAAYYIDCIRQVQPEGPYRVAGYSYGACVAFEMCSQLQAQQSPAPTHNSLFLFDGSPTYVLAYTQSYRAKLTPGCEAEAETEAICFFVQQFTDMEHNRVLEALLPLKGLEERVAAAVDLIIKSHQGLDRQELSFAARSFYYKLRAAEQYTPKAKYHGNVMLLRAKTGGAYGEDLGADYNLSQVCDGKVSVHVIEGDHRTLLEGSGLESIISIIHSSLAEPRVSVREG

As for `CCCCCCC(=O)Nc1nc(-c2ccc(S(=O)(=O)N3CCCC3)cc2)cs1`, the IC50 was 874 nM.

Turning to `CC(C)CC(=O)Nc1nc(-c2ccc(S(=O)(=O)N3CCCC3)cc2)cs1`, the IC50 is 1640 nM.

For `CCC(CC)C(=O)Nc1nc(-c2ccc(S(=O)(=O)N3CCCC3)cc2)cs1`, the IC50 was 254 nM. Next, `CCCCCCC(=O)Nc1nc(-c2ccc(S(=O)(=O)N(CC)CC)cc2)cs1`: 1400 nM; `CC(C)CC(=O)Nc1nc(-c2ccc(S(=O)(=O)N3CCC(C)CC3)cc2)cs1`: “inactive”; `CCCCC(=O)Nc1nc(-c2ccc(S(=O)(=O)N3CCCCC3C)cc2)cs1` (stereo not drawn): 358 nM. Then `Cn1c(SCC(=O)Nc2ncc(C(F)(F)F)cc2Cl)nnc1-c1ccc(Cl)cc1`, with 682 nM; and `CCCCCC(=O)Nc1nc(-c2ccc(S(=O)(=O)N3CCCCC3C)cc2)cs1` (stereo not drawn), with 552 nM; and `CC1CCN(S(=O)(=O)c2ccc(-c3csc(NC(=O)C(C)C)n3)cc2)CC1`, with 489 nM. Regarding `CCCCCC(=O)Nc1nc(-c2ccc(S(=O)(=O)N(CC)CC)cc2)cs1`, the IC50 was 190 nM. Then `CCCCCC(=O)Nc1nc(-c2ccc(S(=O)(=O)N3CCCC3)cc2)cs1`, with 137 nM.

For `CCC(CC)C(=O)Nc1nc(-c2ccc(S(=O)(=O)N(CC)CC)cc2)cs1`, the IC50 is 343 nM. Next, `CCC(CC)C(=O)Nc1nc(-c2ccc(S(=O)(=O)N3CCC(C)CC3)cc2)cs1`: 1820 nM; `CCCCCCC(=O)Nc1nc(-c2ccc(S(=O)(=O)N3CCCCC3C)cc2)cs1` (stereo not drawn): 4430 nM. Then `CCCCCCC(=O)Nc1nc(-c2ccc(S(=O)(=O)N3CCC(C)CC3)cc2)cs1`, with 5850 nM; and `CCC(C)C(=O)Nc1nc(-c2ccc(S(=O)(=O)N3CCCC3)cc2)cs1` (stereo not drawn), with 141 nM; and `CCC(C)C(=O)Nc1nc(-c2ccc(S(=O)(=O)N(CC)CC)cc2)cs1` (stereo not drawn), with 1060 nM and 152 nM.

In the case of `CCC(C)C(=O)Nc1nc(-c2ccc(S(=O)(=O)N3CCC(C)CC3)cc2)cs1` (stereo not drawn), the IC50 was 405 nM. In the case of `CCC(C)C(=O)Nc1nc(-c2ccc(S(=O)(=O)N3CCCCC3C)cc2)cs1` (stereo not drawn), the concentration for half-maximal inhibition (IC50) was 278 nM. Next, `CCCCCC(=O)Nc1nc(-c2ccc(S(=O)(=O)N3CCC(C)CC3)cc2)cs1`: 762 nM; `CN(Cc1ccc(C(C)(C)C)cc1)C(=O)Cc1ccc(S(=O)(=O)N2CCOCC2)s1`: 365 nM; `CCCCCCCCCCC[C@H](C[C@@H]1OC(=O)[C@H]1CCCCCC)OC(=O)[C@@H](NC=O)C(C)C`: 122 nM.

Regarding `CCCCC(=O)Nc1nc(-c2ccc(S(=O)(=O)N3CCOCC3)cc2)cs1`, the IC50 is 201 nM.
